The values below come from article PMC10125284 (ACS Bio & Med Chem Au, 2022).

“Also recorded” adds a separate entry of the source. Read-outs that look alike come from different tables or passages of the source.

The target in experiment [1] is T1, Tar (Escherichia coli, UniProt P07017). Nature of the experiment: Microfluidic chemotaxis assay, UU1250 expressing Tar as sole receptor. The class given is cell-based. Particulars: cells expressing Tar as sole receptor.
The subject of the next experiment is wild-type RP437. Nature of the experiment: FRET assay, wild-type RP437. It is filed as cell-based, Escherichia coli.
For experiment [2], the target named is T2, Tsr^N68A (Escherichia coli, UniProt P02942, N68A). The experiment in a line: Microfluidic chemotaxis assay, cells expressing Tsr^N68A as sole receptor. The class given is cell-based.
T2 sequence (P02942 whole entry N68A): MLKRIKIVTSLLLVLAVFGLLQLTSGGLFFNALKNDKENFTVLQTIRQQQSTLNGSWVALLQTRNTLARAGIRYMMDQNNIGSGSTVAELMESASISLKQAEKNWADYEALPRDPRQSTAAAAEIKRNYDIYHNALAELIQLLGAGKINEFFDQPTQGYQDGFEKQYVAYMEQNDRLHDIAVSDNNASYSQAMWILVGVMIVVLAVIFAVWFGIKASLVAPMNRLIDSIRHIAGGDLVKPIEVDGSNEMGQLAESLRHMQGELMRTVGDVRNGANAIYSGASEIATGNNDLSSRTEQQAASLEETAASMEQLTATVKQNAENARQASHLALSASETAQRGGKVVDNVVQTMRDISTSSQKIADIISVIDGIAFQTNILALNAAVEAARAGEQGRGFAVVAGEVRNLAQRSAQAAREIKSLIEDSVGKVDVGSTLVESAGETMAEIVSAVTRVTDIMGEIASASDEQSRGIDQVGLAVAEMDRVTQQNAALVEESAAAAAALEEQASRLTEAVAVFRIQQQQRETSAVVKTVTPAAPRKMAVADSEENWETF
The target of experiment [3] is T3, Tasr (Escherichia coli, UniProt P02942+P07017). Nature of the experiment: FRET assay, cells expressing Tasr as sole receptor. The class given is cell-based.
T3 sequence (P07017 1-199): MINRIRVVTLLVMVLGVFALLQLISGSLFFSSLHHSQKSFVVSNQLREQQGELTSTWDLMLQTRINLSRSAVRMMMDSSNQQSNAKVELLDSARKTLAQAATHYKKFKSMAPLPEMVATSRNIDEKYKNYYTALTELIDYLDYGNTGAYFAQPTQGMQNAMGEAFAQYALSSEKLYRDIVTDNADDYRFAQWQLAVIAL
T3 sequence (P02942 202-551): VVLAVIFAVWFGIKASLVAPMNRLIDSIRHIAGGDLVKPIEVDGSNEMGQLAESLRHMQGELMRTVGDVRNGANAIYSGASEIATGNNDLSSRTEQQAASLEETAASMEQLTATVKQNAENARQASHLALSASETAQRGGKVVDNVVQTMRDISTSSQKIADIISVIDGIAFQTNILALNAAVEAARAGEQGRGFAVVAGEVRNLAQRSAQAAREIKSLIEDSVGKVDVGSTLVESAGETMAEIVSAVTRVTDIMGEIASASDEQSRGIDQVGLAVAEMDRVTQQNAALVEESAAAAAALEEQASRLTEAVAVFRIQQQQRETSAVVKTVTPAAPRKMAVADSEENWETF
Experiment [4] concerns the target T4, Tsar (Escherichia coli, UniProt P02942+P07017). Nature of the experiment: Microfluidic chemotaxis assay, UU1250 expressing hybrid Tsar as sole receptor. The class given is cell-based. The settings on record: cells expressing hybrid Tsar as sole receptor.
In the next experiment the target is Tsr^R64AN68A (Escherichia coli, UniProt P02942, N68A/R64A). The experiment in a line: Microfluidic chemotaxis assay, cells expressing Tsr^R64AN68A as sole receptor. The class given is cell-based.
Chain of Tsr^R64AN68A (P02942 whole entry R64A/N68A): as the sequence (P02942 whole entry N68A) above, with R64A counted along it
Experiment [5] concerns the target T1, Tar. Nature of the experiment: FRET assay, cells expressing Tar as sole receptor. The class given is cell-based.
The target of another experiment is Tsr^R64A (Escherichia coli, UniProt P02942, R64A). Nature of the experiment: Microfluidic chemotaxis assay, cells expressing Tsr^R64A as sole receptor. The class given is cell-based.
Chain of Tsr^R64A (P02942 whole entry R64A): as the sequence (P02942 whole entry N68A) above, with R64A, A68N counted along it
Experiment [6] concerns the target T5, Tsr (Escherichia coli, UniProt P02942). Nature of the experiment: Microfluidic chemotaxis assay, UU1250 expressing Tsr as sole receptor. It is filed as cell-based. Particulars: UU1250 expressing wild-type Tsr as sole receptor and GFP.
The test system of experiment [7] is wild-type E. coli strain RP437. Nature of the experiment: Microfluidic chemotaxis assay, wild-type strain RP437. The class given is cell-based, Escherichia coli. Particulars: wild-type E. coli RP437, all five chemoreceptors.
In experiment [8] the target is T4, Tsar. Nature of the experiment: FRET assay, cells expressing Tsar as sole receptor. It is filed as cell-based.
Experiment [9] has as its target T5, Tsr. The experiment in a line: FRET. The settings on record: for effect of adaptation to L-serine on FRET response to ligand: Tsr adapted to 200 μM L-serine; for FRET response (kinase activity): Tsr as sole receptor, buffer-adapted. The class given is cell-based.
Experiment [10] deals with T3, Tasr. The experiment in a line: Microfluidic chemotaxis assay, UU1250 expressing hybrid Tasr as sole receptor. It is filed as cell-based. Particulars: cells expressing hybrid Tasr as sole receptor.
Experiment [11] deals with T6, Tsr-LBD (Escherichia coli, UniProt P02942).
T6 sequence (P02942 30-190): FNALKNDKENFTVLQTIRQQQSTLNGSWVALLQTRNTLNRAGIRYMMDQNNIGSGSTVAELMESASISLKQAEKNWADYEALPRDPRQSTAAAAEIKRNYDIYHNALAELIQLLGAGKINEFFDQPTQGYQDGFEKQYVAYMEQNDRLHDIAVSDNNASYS
Nature of the experiment: Microscale thermophoresis. Particulars: for binding to Tsr-LBD in competition (MST): pocket saturated with high concentration of L-serine (25 mM). It is filed as binding. Summed up: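 Tsr residues 30-190 carrying an N-terminal 6×His tag were expressed in E. coli after 1 mM IPTG induction for 6 h at 28 °C. The protein was purified by Ni affinity and gel filtration (50 mM Tris-HCl pH 8.0, 200 mM NaCl) and labelled with a RED-tris-NTA His-tag dye. Compound serial dilutions in HEPES buffer were mixed 1:1 with protein and read in capillaries at 60% excitation and 20% MST power. Kd came from dose-response fits of normalised traces, temperature-jump/thermophoresis mode.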
For orientation: Microscale thermophoresis detects binding through changes in fluorescence in a small temperature gradient.

Experiment [12] addresses T2, Tsr^N68A. The experiment in a line: FRET assay, cells expressing Tsr^N68A as sole receptor. It is filed as cell-based.
The target of experiment [13] is T6, Tsr-LBD. The settings on record: read-out: Kd, previously reported; cited from earlier work.

T4 sequence (P02942 1-201): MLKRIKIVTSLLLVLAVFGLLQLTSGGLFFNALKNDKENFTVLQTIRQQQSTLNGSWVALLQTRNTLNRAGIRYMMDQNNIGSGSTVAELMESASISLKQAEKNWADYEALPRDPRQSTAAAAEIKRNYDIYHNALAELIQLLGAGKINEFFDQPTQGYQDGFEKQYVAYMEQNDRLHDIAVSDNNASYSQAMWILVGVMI
T4 sequence (P07017 200-553): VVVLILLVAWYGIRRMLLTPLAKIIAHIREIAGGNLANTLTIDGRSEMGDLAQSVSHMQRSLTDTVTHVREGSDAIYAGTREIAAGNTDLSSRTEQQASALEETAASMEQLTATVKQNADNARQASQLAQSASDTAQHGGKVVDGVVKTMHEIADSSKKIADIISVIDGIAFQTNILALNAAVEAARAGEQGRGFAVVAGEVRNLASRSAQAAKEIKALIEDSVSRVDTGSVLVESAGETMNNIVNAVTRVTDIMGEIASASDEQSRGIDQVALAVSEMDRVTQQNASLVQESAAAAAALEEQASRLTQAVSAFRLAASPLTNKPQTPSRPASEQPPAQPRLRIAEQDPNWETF
T5 sequence (P02942 whole entry): as the sequence (P02942 whole entry N68A) above, with A68N counted along it
T1 sequence (P07017 whole entry): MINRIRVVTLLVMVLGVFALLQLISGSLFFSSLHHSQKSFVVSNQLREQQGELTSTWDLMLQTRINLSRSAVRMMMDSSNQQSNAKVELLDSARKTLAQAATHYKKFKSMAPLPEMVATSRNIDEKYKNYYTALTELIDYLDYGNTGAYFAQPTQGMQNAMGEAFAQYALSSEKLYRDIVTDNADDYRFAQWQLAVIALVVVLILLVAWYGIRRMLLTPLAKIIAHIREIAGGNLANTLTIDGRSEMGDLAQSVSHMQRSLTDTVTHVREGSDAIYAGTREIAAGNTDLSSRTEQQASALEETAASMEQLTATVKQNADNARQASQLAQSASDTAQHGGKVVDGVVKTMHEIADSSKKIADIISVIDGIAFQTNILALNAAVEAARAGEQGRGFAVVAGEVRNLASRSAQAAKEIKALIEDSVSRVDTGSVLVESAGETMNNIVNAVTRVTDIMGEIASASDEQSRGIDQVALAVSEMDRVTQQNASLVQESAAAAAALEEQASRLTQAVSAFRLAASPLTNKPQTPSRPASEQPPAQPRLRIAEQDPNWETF

In general, Kd refers to the equilibrium constant for the complex coming apart. For the molecule `NC1(C(=O)O)CCCCC1` [ACHC, 1-aminocyclohexanecarboxylic acid], the “chemotactic response (microfluidic)” value was “did not show obvious responses” on Tar [1]; “robust repellent responses” at Tsar [4]; “robust repellent response” on Tsr [6]; “robust repellent responses” in experiment [7]; “did not show obvious responses” at Tasr [10]. The FRET response entry in the experiment on wild-type RP437 is recorded as “repellent response”; at Tasr [3], “no or only a weak response”; on Tar [5], “no or only a weak response”; on Tsar [8], “repellent response”. Moreover, the “chemotactic response (microfluidic), compared with wild-type Tsr” value is on record as “weaker repellent responses; also recorded: weak repellent response” at Tsr^N68A [2], “weaker repellent responses” on Tsr^R64AN68A and “weaker repellent responses” at Tsr^R64A. Moreover, on Tsr [9], the “effect of adaptation to L-serine on FRET response to ligand” value is reported as “significantly inhibited”. In addition, the “FRET response (kinase activity)” value on Tsr [9] is “repellent response”. In addition, on Tsr-LBD [11], the equilibrium dissociation constant (Kd) amounted to 10.6 ± 2.4 mM. For the same molecule, the “binding to Tsr-LBD in competition (MST)” value at Tsr-LBD [11] is listed as “could not bind”.
Turning to `CC(C)C[C@H](N)C(=O)O` [L-leucine], the “chemotactic response (microfluidic)” value on Tar [1] is listed as “no response”; on Tsar [4], “repellent responses”; at Tsr [6], “repellent response”; in [7], “repellent responses”; at Tasr [10] it was “no response”. The “chemotactic response (microfluidic), compared with wild-type Tsr” value at Tsr^N68A [2] is given as “attractant response”; at Tsr^R64AN68A, “no response or much weaker responses”; on Tsr^R64A, “no response or much weaker responses”. For the same molecule, the FRET response entry on Tsr^N68A [12] was “strong attractant response”. Further, on Tsr [9], the “effect of adaptation to L-serine on FRET response to ligand” value is recorded as “significantly inhibited”. For the same molecule, the “FRET response (kinase activity)” value at Tsr [9] was “repellent response”. At Tsr-LBD [11], this molecule had a dissociation constant (Kd) of 23.6 ± 6.8 mM. Moreover, at Tsr-LBD [11], the “binding to Tsr-LBD in competition (MST)” value is recorded as “could not bind”.
For the molecule `N[C@@H](CO)C(=O)O` [L-serine], the “chemotactic response (microfluidic), compared with wild-type Tsr” value on Tsr^N68A [2], on Tsr^R64AN68A and at Tsr^R64A was “weaker attractant responses” in each case. Also, the results for the dissociation constant Kd on Tsr-LBD [13] and on Tsr-LBD [11] were 0.0356 mM and 0.207 mM, respectively. Moreover, the “chemotactic response (microfluidic)” value at Tsr [6] is recorded as “drifted up the L-serine gradient”. Further, at Tsr [9], the “FRET response (kinase activity)” value was “attractant response”.
